# Results reported in PMC3334839 (The Journal of Neuroscience, 2012).
# Where a chain is given by its changes, count along the chain named.
# Columns and labels:
# CB2 receptors = conditions: read-out: binding affinity (Ki) for CB2 receptors; ref Pertwee, 2000; cited from earlier work
# rat α2 GlyR = target: T1, rat α2 GlyR (Rattus norvegicus, UniProt P22771); test: Whole-cell patch-clamp of IGly in HEK-293 cells expressing α2 GlyRs; format: cell-based; conditions: 10 μM AEA, 5 min sustained, EC2 Gly (20 μM), wild-type α2
# T1 sequence (P22771 28-452): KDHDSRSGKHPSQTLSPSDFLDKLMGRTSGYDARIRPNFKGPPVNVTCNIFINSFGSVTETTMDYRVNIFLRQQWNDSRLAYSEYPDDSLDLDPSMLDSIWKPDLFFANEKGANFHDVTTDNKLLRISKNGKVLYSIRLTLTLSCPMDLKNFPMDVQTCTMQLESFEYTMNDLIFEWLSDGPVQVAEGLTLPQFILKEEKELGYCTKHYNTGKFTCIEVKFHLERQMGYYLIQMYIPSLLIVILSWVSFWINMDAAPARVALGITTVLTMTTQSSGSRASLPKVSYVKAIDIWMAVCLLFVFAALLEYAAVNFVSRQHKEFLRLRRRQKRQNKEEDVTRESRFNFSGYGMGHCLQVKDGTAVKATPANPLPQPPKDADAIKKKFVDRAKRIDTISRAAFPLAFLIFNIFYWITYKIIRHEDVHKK
# [1] = target: T2, S296A mutant human 5-HT3A receptor (Homo sapiens, UniProt P46098, S319A); format: cell-based; conditions: 0.1 μM AEA, vs wild-type
# T2 sequence (P46098 24-478 S319A): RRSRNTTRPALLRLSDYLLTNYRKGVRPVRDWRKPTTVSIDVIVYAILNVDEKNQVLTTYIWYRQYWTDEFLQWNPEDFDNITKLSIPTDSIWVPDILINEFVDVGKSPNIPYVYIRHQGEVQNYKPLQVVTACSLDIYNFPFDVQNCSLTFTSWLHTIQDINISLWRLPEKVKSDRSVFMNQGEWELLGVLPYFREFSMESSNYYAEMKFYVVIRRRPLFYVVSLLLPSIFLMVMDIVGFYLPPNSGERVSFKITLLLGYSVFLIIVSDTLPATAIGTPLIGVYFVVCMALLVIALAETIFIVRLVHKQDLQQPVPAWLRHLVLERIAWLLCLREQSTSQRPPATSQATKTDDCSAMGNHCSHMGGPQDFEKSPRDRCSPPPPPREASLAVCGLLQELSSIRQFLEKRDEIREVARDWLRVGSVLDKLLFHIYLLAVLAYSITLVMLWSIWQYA
# Method in brief: (§1)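 Human 5-HT3A receptors (wild-type or point mutant made by site-directed mutagenesis) transfected into HEK-293 cells. Cells recorded 2 d later, trypsin/EDTA-treated 2 h before, lifted, superfused with HEPES-buffered saline (pH 7.4). Whole-cell, CsCl pipette, −60 mV, 20–22°C. 5-HT 30 μM pulses before, during and after continuous 5 min test compound (0.1 μM) incubation; 5–7 cells, mean ± SE.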
# [2] = target: T3, S296A mutant human α1 GlyR (Homo sapiens, UniProt P23415, S324A); test: cell-based; format: cell-based; conditions: S296A α1
# T3 sequence (P23415 29-457 S324A): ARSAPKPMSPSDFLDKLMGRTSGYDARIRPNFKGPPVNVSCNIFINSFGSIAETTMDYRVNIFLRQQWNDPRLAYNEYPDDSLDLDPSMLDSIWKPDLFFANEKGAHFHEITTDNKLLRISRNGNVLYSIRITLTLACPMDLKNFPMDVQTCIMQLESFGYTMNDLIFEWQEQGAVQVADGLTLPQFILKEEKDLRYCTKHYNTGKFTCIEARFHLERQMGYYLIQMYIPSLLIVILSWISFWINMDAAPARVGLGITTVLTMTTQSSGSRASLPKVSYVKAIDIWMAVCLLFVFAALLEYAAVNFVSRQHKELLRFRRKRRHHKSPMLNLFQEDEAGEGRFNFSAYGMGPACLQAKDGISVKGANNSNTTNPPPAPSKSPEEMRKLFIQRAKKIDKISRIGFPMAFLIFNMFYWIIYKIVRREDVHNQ
# human 5-HT3A receptor = target: T4, human 5-HT3A receptor (Homo sapiens, UniProt P46098); format: cell-based
# T4 sequence (P46098 24-478): T2 sequence (P46098 24-478 S319A) with A296S
# Method in brief: as §1
compound,measurement,setting,value
"CCCCC/C=C\C/C=C\C/C=C\C/C=C\CCCC(=O)NCCO [AEA, anandamide]",Ki,CB2 receptors,279 to 1940 nM
same,average percentage potentiation of IGly,rat α2 GlyR,127 ± 37%
same,effect of S296A mutation on AEA-induced inhibition of 5-HT-activated current,[1],did not significantly alter
same,"AEA-induced potentiation of IGly, simultaneous application",[2]; 10 μM AEA simultaneously applied only with Gly,99 ± 20%
same,AEA-induced potentiation of IGly,"[2]; 10 μM AEA, 5 min sustained, EC2 Gly (10 μM)",131 ± 41%
same,effect on 5-HT-activated current,"human 5-HT3A receptor; 0.1 μM AEA for 5 min, 5-HT 30 μM, wild-type",gradually developing inhibition
same,time to maximal inhibition of I5-HT,human 5-HT3A receptor; continuous exposure to 0.1 μM AEA,5 min
